Source: ChEMBL document CHEMBL1143797, “Synthesis, characterization and in vitro biological studies of novel cyano derivatives of N-alkyl and N-aryl piperazine” (2007)
Converted amounts (≈) assume the structure as drawn. The source made the active and inactive calls. No cut-off for these calls is given here.

Experiments:
HeLa = assay: Cytotoxicity against Hela cells at 30 ug after 48 hrs by MTT assay relative to gentamicin; assay type: functional, Homo sapiens
Procedure, shortened: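 HeLa cells were grown in DMEM with 10% heat-inactivated FBS and penicillin-streptomycin at 37 °C, 5% CO₂, seeded at 8 × 10³ cells/well and allowed 16 h to adhere. They were exposed to compound in serum-free DMEM for 4 h, then kept 48 h in growth medium. MTT was added for 2 h, formazan was dissolved in isopropanol/0.06 M HCl/0.5% SDS, and A540 was read. Viability is % of untreated cells, with gentamicin as comparator.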

Pseudomonas aeruginosa [1] = assay: Antibacterial activity against Pseudomonas aeruginosa MTCCB 741 at 30 ug/disc after 48 hrs by disc diffusion method; assay type: functional; settings: for zone of inhibition at 30 µg/disc: read-out: IZ
Procedure, shortened: (§1)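 Compound-impregnated discs were placed on agar plates pre-inoculated with the bacterial strain and incubated at 37 °C. Zones of inhibition around the discs were read at 48 h. Gentamicin served as the standard control, alongside a solvent-only (DMSO) disc.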

Staphylococcus aureus [2] = assay: Antibacterial activity against Staphylococcus aureus MTCCB 737 at 30 ug/disc after 48 hrs by disc diffusion method; assay type: functional; settings: for zone of inhibition at 30 µg/disc: read-out: IZ; procedure, shortened: as §1
[3] = tested on: Staphylococcus epidermidis; assay: Antibacterial activity against Staphylococcus epidermidis MTCCB 1824 after 18-20 hrs by broth dilution method; assay type: functional
Procedure, shortened: (§2)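 MIC was found by microbroth dilution in Mueller-Hinton broth with serial two-fold compound dilutions. The inoculum came from a 4–6 h broth culture adjusted to 0.5 McFarland, then diluted in broth to a final 3 × 10⁶ cfu/ml.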

Pseudomonas aeruginosa [4] = assay: Antibacterial activity against Pseudomonas aeruginosa MTCCB 741 after 18-20 hrs by broth dilution method; assay type: functional; procedure, shortened: as §2
Staphylococcus aureus [5] = assay: Antibacterial activity against Staphylococcus aureus MTCCB 737 after 18-20 hrs by broth dilution method; assay type: functional; procedure, shortened: as §2
[6] = tested on: Staphylococcus epidermidis; assay: Antibacterial activity against Staphylococcus epidermidis MTCCB 1824 at 30 ug/disc after 48 hrs by disc diffusion method; assay type: functional; settings: for zone of inhibition at 30 µg/disc: read-out: IZ; procedure, shortened: as §1
Aspergillus flavus [7] = assay: Antifungal activity against Aspergillus flavus ITCC 5192 by micro-broth dilution method; assay type: functional
Aspergillus fumigatus [8] = assay: Antifungal activity against Aspergillus fumigatus ITCC 4517 by micro-broth dilution method; assay type: functional
Escherichia coli [9] = assay: Antibacterial activity against Escherichia coli MTCCB 1652 after 18-20 hrs by broth dilution method; assay type: functional; procedure, shortened: as §2
Aspergillus fumigatus [10] = assay: Antifungal activity against Aspergillus fumigatus ITCC 4517 by percentage spore germination inhibition method; assay type: functional
Procedure, shortened: (§3)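 Compound serially double-diluted in culture medium in 96-well plates, triplicate wells per concentration. Each well inoculated with spore suspension of about 100 ± 5 spores and incubated at 37 °C for 16 h. Germinated and non-germinated spores counted by inverted microscope. MIC90 is the lowest concentration giving >90% inhibition of spore germination.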

Aspergillus niger [11] = assay: Antifungal activity against Aspergillus niger ITCC 5405 by micro-broth dilution method; assay type: functional
Aspergillus flavus [12] = assay: Antifungal activity against Aspergillus flavus ITCC 5192 by percentage spore germination inhibition method; assay type: functional; procedure, shortened: as §3
Aspergillus niger [13] = assay: Antifungal activity against Aspergillus niger ITCC 5405 by percentage spore germination inhibition method; assay type: functional; procedure, shortened: as §3
Escherichia coli [14] = assay: Antibacterial activity against Escherichia coli MTCCB 1652 at 30 ug/disc after 48 hrs by disc diffusion method; assay type: functional; settings: for zone of inhibition at 30 µg/disc: read-out: IZ; procedure, shortened: as §1
Aspergillus fumigatus [15] = assay: Antifungal activity against Aspergillus fumigatus ITCC 4517 by disc diffusion method; assay type: functional
Procedure, shortened: (§4)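 Agar plates inoculated with Aspergillus spores; sterile 5.0 mm filter-paper discs loaded with test compound over a range of 750–1.46 (unit as printed unclear) and placed on the surface. Incubated at 37 °C; zones read at 24, 48 and 96 h. MIC was taken as the lowest concentration giving an inhibition zone of at least 6.0 mm diameter.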

Aspergillus niger [16] = assay: Antifungal activity against Aspergillus niger ITCC 5405 by disc diffusion method; assay type: functional; procedure, shortened: as §4
Aspergillus flavus [17] = assay: Antifungal activity against Aspergillus flavus ITCC 5192 by disc diffusion method; assay type: functional; procedure, shortened: as §4

Compound | zone of inhibition at 30 µg/disc (Pseudomonas aeruginosa [1]) [mm] | MIC (Aspergillus flavus [7]) [µg/mL] | MIC (Aspergillus fumigatus [8]) [µg/mL] | zone of inhibition at 30 µg/disc (Staphylococcus aureus [2]) [mm] | MIC [3] [µg/mL] | MIC (Pseudomonas aeruginosa [4]) [µg/mL] | MIC (Escherichia coli [9]) [µg/mL] | MIC (Staphylococcus aureus [5]) [µg/mL] | zone of inhibition at 30 µg/disc [6] [mm] | MIC (Aspergillus fumigatus [10]) [µg/mL] | MIC (Aspergillus niger [11]) [µg/mL] | MIC (Aspergillus flavus [12]) [µg/mL] | MIC (Aspergillus niger [13]) [µg/mL] | zone of inhibition at 30 µg/disc (Escherichia coli [14]) [mm] | further results
N#CCN1CCN(c2ccccc2[N+](=O)[O-])CC1 | – | – | – | – | – | – | – | – | – | – | – | – | – | – | Activity (HeLa): 60%; Activity (Pseudomonas aeruginosa [1]): inactive; Activity (Staphylococcus aureus [2]): inactive; Activity [3]: inactive; Activity (Pseudomonas aeruginosa [4]): inactive; Activity (Staphylococcus aureus [5]): inactive; Activity [6]: inactive
N#CCN1CCN(c2ccccc2)CC1 | 13 | 500 (≈ 2480 µM) | 500 (≈ 2480 µM) | 10 | 156 (≈ 777 µM) | 156 (≈ 777 µM) | 310 (≈ 1540 µM) | 310 (≈ 1540 µM) | 12 | 250 (≈ 1240 µM) | 500 (≈ 2480 µM) | 500 (≈ 2480 µM) | 250 (≈ 1240 µM) | 9 | Activity (HeLa): >95%
COc1ccccc1N1CCN(CC#N)CC1 | 8 | – | – | 9 | 625 (≈ 2700 µM) | 625 (≈ 2700 µM) | 310 (≈ 1340 µM) | 625 (≈ 2700 µM) | 8 | – | – | – | – | 10 | –
N#CCCN1CCNCC1 | – | – | – | – | – | – | – | – | – | – | – | – | – | – | Activity (Pseudomonas aeruginosa [1]): inactive; Activity (Staphylococcus aureus [2]): inactive; Activity [3]: inactive; Activity (Pseudomonas aeruginosa [4]): inactive; Activity (Staphylococcus aureus [5]): inactive; Activity [6]: inactive
GENTAMICIN | – | – | – | – | 19.5 | 19.5 | 19.5 | 9.8 | – | – | – | – | – | – | inhibition zone (IZ) (Pseudomonas aeruginosa [1]): 19 mm; inhibition zone (IZ) (Staphylococcus aureus [2]): 20 mm; inhibition zone (IZ) [6]: 18 mm; inhibition zone (IZ) (Escherichia coli [14]): 18 mm
C[C@@H]1[C@H](O)[C@@H](C)/C=C/C=C/C=C/C=C/C=C/C=C/C=C/[C@H](O[C@@H]2O[C@H](C)[C@@H](O)[C@H](N)[C@@H]2O)C[C@@H]2O[C@](O)(C[C@@H](O)C[C@@H](O)[C@H](O)CC[C@@H](O)C[C@@H](O)CC(=O)O[C@H]1C)C[C@H](O)[C@H]2C(=O)O [AMPHOTERICIN B] | – | 5 (≈ 5.41 µM) | 5 (≈ 5.41 µM) | – | – | – | – | – | – | 5 (≈ 5.41 µM) | 5 (≈ 5.41 µM) | 5 (≈ 5.41 µM) | 5 (≈ 5.41 µM) | – | MIC (Aspergillus fumigatus [15]): 2.5 µg/disc; MIC (Aspergillus niger [16]): 2.5 µg/disc; MIC (Aspergillus flavus [17]): 2.5 µg/disc
CN1CCN(CC#N)CC1 | 9 | 500 (≈ 3590 µM) | 500 (≈ 3590 µM) | 12 | 625 (≈ 4490 µM) | 625 (≈ 4490 µM) | 310 (≈ 2230 µM) | 310 (≈ 2230 µM) | 8 | 500 (≈ 3590 µM) | 500 (≈ 3590 µM) | 250 (≈ 1800 µM) | 250 (≈ 1800 µM) | 12 | MIC (Aspergillus niger [16]): 93.7 µg/disc; MIC (Aspergillus flavus [17]): 93.8 µg/disc
